Rad51 HR inh = human RAD51 strand exchange inhibitors, primary screen, biochemical, fluorescence; DNA repair protein RAD51 homolog 1 (Homo sapiens), Q06609; hRad51 DNA strand exchange, fluorescence dequenching; inhibition, % at 10 µM; 0.085% of 200,000 active; AID 1385, 2008;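 active = inhibition above 40% at the single screening dose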;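 note: 0% = DMSO control wells and 100% = blanks with heterologous ssDNA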
Target sequence (Q06609 whole entry, looked up): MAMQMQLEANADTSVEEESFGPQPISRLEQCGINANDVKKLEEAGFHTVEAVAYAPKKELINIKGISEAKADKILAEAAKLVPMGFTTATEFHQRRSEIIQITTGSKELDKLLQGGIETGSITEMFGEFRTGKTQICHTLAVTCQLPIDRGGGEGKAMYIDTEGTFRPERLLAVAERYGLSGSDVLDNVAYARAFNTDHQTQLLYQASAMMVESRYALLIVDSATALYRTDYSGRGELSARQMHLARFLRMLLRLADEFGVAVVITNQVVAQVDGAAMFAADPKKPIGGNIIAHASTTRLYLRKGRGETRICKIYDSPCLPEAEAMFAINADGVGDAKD
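Test system: preformed human Rad51 ssDNA filaments; also added: Donor/quencher-labelled 47-bp dsDNA substrate; doses: 10 µM final, single point; times: 37 °C 15-min filament assembly, 30-min compound preincubation, 15-min exchange; detection: FRET fluorescence dequenching, excitation 485 nm, emission 520 nm; read-out basis: Fluorescence-based percent inhibition, control- and blank-normalised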
STAT1 act = STAT1 signaling activators, primary screen, cell-based, HTS, luciferase reporter; NIH 3T3 STAT1-luciferase reporter, IFN-gamma, luminescence; 100% = IFN-gamma alone, no compound; activation (% of control), % at 5.5 µM; 2.6% of 200,000 active; AID 932, 2007;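 active = activation above the screen-wide mean activation plus 3 SD, cut at about 130% in these data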;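 note: raw ratio to IFN-gamma control signal so 100% means no change and 0% no light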
FLuc inh counter = firefly luciferase enzyme inhibitors, primary screen, artefact control for luciferase-based inhibitor screens, biochemical, luminescence, ATPLite; Luciferin 4-monooxygenase (Photinus pyralis), P08659; inhibition, % at 10 µM; 1.5% of 200,000 active; 10 min;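 active = inhibition above about 50% when tested at 10 µM, limit read from the data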
NF-kB neuron act = activators of NF-kB expression in neurons, primary screen, cell-based, HTS; fold change at 12.5 µM; human neuronal cells, NF-kB reporter expression; hits give high values; 1.6% of 190,000 active; AID 1239, 2008; in the data active = fold change above about 3.3
APP 5'UTR act = activators of APP 5'UTR luciferase reporter, primary screen, SH-SY5Y cells | SH-SY5Y APP 5'UTR luciferase reporter, luminescence; zero percent = DMSO vehicle wells | activation, % at 2 µM | AID 1276, 2008 | 1% of 190,000 active;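 active = activation above a set limit, based on mean plus 3 SD of controls, cut at about 140% in these data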
FLuc act counter = FLuc activators, initial screening, artefact control for FLuc-dependent activation tests, biochemical, ATPlite luminescence | ATPlite luciferase biochemical, 10 min; 0 = ATP-free wells, 1 = DMSO control | Luciferin 4-monooxygenase (Photinus pyralis), P08659 | 200,000 tested, under 10 active | activation factor at 10 µM;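 active = luciferase activation factor, scaled between plate controls, of at least 2 with compound at 10 µM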
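Material: Luciferase/luciferin reagent mix; Doses: test compounds dosed from 2 mM stocks in 100% DMSO; Schedule: 10 min incubation after luciferase reagent addition, room temperature; Measured by: luminescence from luciferase reaction; Read-out: luminescence gain marking luciferase activators.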
An asterisk follows results filed as active; nt = no result shown; ! = a repeat was not active. The list is not random: actives were taken first. Their share in the collection is about 3.9%.

SMILES | Rad51 HR inh | STAT1 act | FLuc inh counter | NF-kB neuron act | APP 5'UTR act | FLuc act counter
COc1cccc(NC(=S)/C(=C(\[O-])c2cc(C)n(-c3ccccc3F)c2C)[n+]2ccc(N(C)C)cc2)c1 | 17.5 | 70.3 | -6.7 | 0.57 | 25.8 | 1.1
Cc1nc2ccc(NC(=O)Cc3c(F)cccc3Cl)cc2s1 | 0.0 | nt | nt | nt | nt | nt
C[C@]12CCC(=O)C=C1CC[C@@H]1[C@@H]2[C@@H](O)C[C@@]2(C)[C@H]1CC[C@]2(O)C(=O)COC(=O)CCC(=O)O | -1.8 | 129.0*! | -4.2 | 1.01 | 69.6 | 1
O=C(/C=C/c1ccccc1)Nc1ccc2c(c1)C(=O)NC2=O | 18.3 | 128.9* | 12.4 | 1.49 | 8.2 | 0.9
FC(F)(F)c1cccc(Cc2noc(CN3CCC(c4ccncc4)CC3)n2)c1 | nt | 75.0 | -3.5 | 0.89 | -5.8 | 1
O=C(Nc1ccc2c(c1)oc1ccccc12)N1CCOCC1 | 1.6 | 140.4* | 29.4 | 3.81* | 74.1 | 0.7
Cc1ccc(SCC(=O)N2N=CCC2c2ccccc2)cc1 (stereo not drawn) | 8.7 | 103.6 | -2.9 | 1.16 | -7.4 | 1
COc1ccc(N2C(=O)CCC2=O)c(OC)c1 | -3.2 | 140.4* | -3.5 | 1.07 | -7.8 | 1
Cc1ccc(C)n1-c1ccc(-c2ccn[nH]2)cc1 | -2.6 | 110.1 | 37.6 | 1.74 | 23.5 | 0.6
Cc1ccc(S(=O)(=O)n2c([N+](=O)[O-])cnc2C)c(C)c1C | nt | 102.1 | 0.3 | 1.06 | -2.4 | 1
Nc1c(C(=O)Nc2ccc(Cl)cc2)oc2ccccc12 | 0.6 | 170.5* | 32.3 | 5.6* | 213.0* | 0.7
COc1ccccc1OCCCC(=O)Nc1ccc([N+](=O)[O-])cc1Br | 3.1 | 89.2 | -0.9 | 0.76 | 6.4 | 1
CC(C)C(=O)O/N=C(\N)c1ccc(Oc2ccc(Cl)cc2)c([N+](=O)[O-])c1 | 14.2 | nt | nt | nt | nt | nt
COC(=O)C1C(=O)c2c([nH]c(C(=O)OC3CCCC3C)c2C)CC1C (stereo not drawn) | -7.8 | 138.1* | 35.4 | 3.01 | 156.6* | 0.6
COc1ccc(OC)c(/C=N/NC(=O)c2[nH]ncc2Br)c1 | 18.3 | nt | nt | nt | nt | nt
CCOC(=O)N1CCN(Cc2nc(N)nc(Nc3ccc(C)cc3C)n2)CC1 | -2.2 | 96.5 | -11.7 | 1.16 | -1.9 | 1.1
O=C(COc1cc(F)ccc1[N+](=O)[O-])Nc1cccc(Br)c1 | -1.6 | 128.9* | -4.4 | 1.34 | 40.4 | 1
CC1=C/C(=C\c2ccc3c(c2)OCO3)C(=O)S1 | nt | 99.4 | 50.8* | 0.99 | 7.8 | 0.5
CCOC(=O)c1cc(C#N)c(C)nc1N(CC)CC | 11.9 | nt | nt | nt | nt | nt
COCCOC(=O)CSc1ncccc1-c1nc2cc(C)c(C)cc2[nH]1 | 1.0 | 109.5 | 74.8* | 2.99 | 43.1 | 0.3
C=CCNC(=S)NC(=O)c1oc2ccccc2c1C | -8.2 | 134.5* | 6.7 | 2.04 | 57.5 | 0.9
O=C(/C=C/c1ccccc1Cl)NCc1cccs1 | 13.2 | 131.3* | 12.0 | 1.97 | 31.1 | 0.9
Cc1ccc(C(=O)N/N=c2\sc3ccccc3n2C)cc1 | 3.2 | 97.5 | 18.6 | 1.18 | 18.5 | 0.8
O=C(NC1CCCCCC1)c1cccc(N2CCCC2=O)c1 | -2.1 | 129.7* | 7.9 | 3.29 | 117.5 | 0.9
O=C(COC(=O)CCc1nc2ccccc2s1)NC(=O)NCc1ccco1 | -19.5 | 106.8 | -0.7 | 1.12 | -1.2 | 1
SMILES | Rad51 HR inh | STAT1 act | FLuc inh counter | NF-kB neuron act | APP 5'UTR act | FLuc act counter
COc1ccc(NC(=O)Cn2c(CCC(=O)O)ccc2-c2ccc(C)cc2)cc1 | 3.7 | 102.0 | -0.3 | 1.15 | 28.9 | 1
CN(C)c1ccc(C(=O)/C=C/c2ccc(Br)cc2)cc1 | -2.5 | 121.5 | 30.2 | 1.13 | 17.3 | 0.7
CC(C)c1onc(C(=O)N(C)C2CCCCC2)c1[N+](=O)[O-] | nt | 89.5 | 1.0 | 1.14 | 5.6 | 1
N/C(=N\OC(=O)c1ccco1)c1ccccc1 | -3.5 | 143.4* | 58.1* | 2.2 | 141.6* | 0.4
CC(=O)c1cccc(NS(=O)(=O)c2ccc(N/C=C/C(=O)c3ccc(F)cc3)cc2)c1 | -1.2 | 103.3 | -3.3 | 0.55 | 2.9 | 1
CC(C)(C)c1ccc(/C=N/Nc2cccc(C(=O)O)c2)cc1 | nt | 65.5 | 47.5 | 6.89* | 84.8 | 0.5
NNC(=O)c1nc[nH]c1C(=O)Nc1ccccc1[N+](=O)[O-] | 5.2 | 104.7 | 0.0 | 1.42 | -3.5 | 1
COc1cc(/C=N/Nc2ccccn2)cc(OC)c1O | -8.7 | 107.0 | 78.5* | 1.85 | -15.2 | 0.2
CCc1ccc(-c2ccc(C(=O)C(F)(F)F)[nH]2)cc1 | 0.0 | 123.6 | 5.3 | 4.46* | 179.1* | 0.9
CCOC(=O)CCCNC(=O)CSc1nc2ccc(OCC)cc2[nH]1 | 10.4 | 103.5 | -5.2 | 1.05 | -3.1 | 1.1
CCOC(=O)CSc1ccc(-c2nc3ccccc3[nH]2)cn1 | -2.5 | 109.6 | 21.5 | 0.92 | 17.6 | 0.8
Cc1ccc(-n2ncc(Cl)c2C(=O)NC2CC2)cc1 | -1.8 | 141.0* | 20.5 | 2.95 | 98.0 | 0.8
CCOC(=O)c1ccc(NC(=O)N2CCc3ccccc32)cc1 | 5.0 | 124.7 | 47.7 | 7.88* | 205.3* | 0.5
Cc1oc(-c2ccc3c(c2)OCCO3)cc1C(=O)O | -2.7 | 92.5 | 61.6* | 2.52 | 25.4 | 0.4
N/C(Cc1cccc2ccccc12)=N\OC(=O)c1cccs1 | -5.5 | 100.6 | -2.0 | 0.99 | 9.7 | 1
O=C(Nc1ccc2nc(-c3cccs3)[nH]c2c1)c1ccco1 | -2.5 | 105.2 | 61.6* | 0.84 | 43.6 | 0.4
O=C(/C=C/c1nc2ccccc2s1)N1CCCCCC1 | 27.2 | 131.7* | 62.1* | 2.58 | 118.5 | 0.4
CCCn1c(SCC(=O)Nc2cc(S(=O)(=O)N(C)C)ccc2OC)n[nH]c1=O | -6.6 | 78.4 | -2.9 | 1.08 | 3.5 | 1
COc1ccc(C(=O)N2CCc3ccccc32)cc1 | -1.1 | 113.7 | 7.3 | 1.95 | 33.2 | 0.9
CC1=CC(C)=Nc2ccccc2N1 | nt | 128.7* | 6.5 | 1.44 | 20.5 | 0.9
CCCOc1ccc(/C=N/Nc2ccccn2)cc1OC | -4.8 | 147.7* | 58.5* | 2.41 | 118.1 | 0.4
COc1ccc2c(C)cc(Sc3nnnn3-c3ccccc3)nc2c1 | -9.6 | 99.2 | -8.0 | 3.39* | -0.6 | 1.1
COc1ccc(NC(=O)N2CCCc3ccccc32)cc1 | 3.0 | 87.5 | 5.5 | 1.43 | 7.2 | 0.9
